# What was measured:
# [1] = folding enthalpy; higher = less favourable; fluorescence melt of hairpins on a sequencing array, two-state fit; settings: sodium 0.088 M
# Summary of the method: (§1)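 Folding enthalpy and melting temperature come from bootstrapped two-state fits to Cy3 fluorescence of library hairpins carrying annealed Cy3 and quencher oligos on a sequenced MiSeq flow cell. Imaging was done in 50 mM Na-HEPES pH 8.0, 25 mM NaCl, stepping by 2.5 °C up to 60 °C, and signals were normalised to pre-quench Cy3 and to control constructs. Results of four replicates were combined by inverse variance, and fitted temperatures were raised by 9.35 °C to match UV melts.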
# [2] = melting temperature; fluorescence melt of hairpins on a sequencing array, two-state fit, raised by 9.35 °C to match UV melts; settings: sodium 0.088 M
# Summary of the method: as §1
Sequence,folding enthalpy [1],Tm [2]
GGGGCACCGAAAGGTCCC (((..(((....)))))),-25.9 kcal/mol,53.1 °C
GAAACTGGAAACAGTTCC (.(((((....))))).),-19.3 kcal/mol,35.2 °C
GCCTCAGGAAACCGAGGC (((((.(....).))))),-45.1 kcal/mol,53.5 °C
GAGGAGGGAAACCTTCTC (((.(((....))).))),-27.3 kcal/mol,42.7 °C
GTTGGCGGAAACGCCAGC (.(((((....))))).),-15.4 kcal/mol,58.2 °C
GGCGGCGAAAGCCTTGCC ((((((....)))..))),-19.2 kcal/mol,55.1 °C
GCTTACGAAAGTATAAGC ((((((....)))..))),-28.6 kcal/mol,38.3 °C
GCGAGGCGAAAGCGCCGC (((..((....))..))),-12.5 kcal/mol,63.8 °C
GTCCGGGGAAACCTGGGC (.((.((....)).)).),-29.8 kcal/mol,48.3 °C
GAAGAGGCGAAAGCCTTC (((..(((....)))))),-8.73 kcal/mol,33.2 °C
GCTATCGAAAGATTTAGC ((((((....)))..))),-19.9 kcal/mol,32.7 °C
GTCGGCGAAAGCCTAGAC ((((((....)))..))),-18.1 kcal/mol,47.1 °C
GCCCAGCGAAAGCTGTGC ((.((((....)))).)),-16 kcal/mol,61 °C
GTTCTGCGAAAGCAAAAC (((.(((....))).))),-16.7 kcal/mol,38.4 °C
GCGATCGGAAACGATCAC (.(((((....))))).),-14.7 kcal/mol,46.5 °C
GCGTTGCGAAAGCGTCGC (((..((....))..))),-20.8 kcal/mol,63.6 °C
GCAGTGCGAAAGCAAGGC ((..(((....)))..)),-16.1 kcal/mol,56.7 °C

Sequence,folding enthalpy [1],Tm [2]
GCAAAGCGAAAGCGTGGC ((.(.((....)).).)),-15.9 kcal/mol,50.6 °C
GCCAGCGAAAGCTAGGGC ((((((....)))..))),-31.6 kcal/mol,52.7 °C
GTTTGCGAAAGCACAAC ((((((....))).))),-17.1 kcal/mol,41.1 °C
TTGACGAAAGTCAA (((((....))))),-21.4 kcal/mol,54.1 °C
GAGGGTGGAAACACCTTC ((.((((....)))).)),-15.9 kcal/mol,47 °C
CGATCGGAAACGATGTCG ((((((....)))..))),-13.6 kcal/mol,39.5 °C
GCTCAGCGAAAGCGAAGC (((..((....))..))),-18.5 kcal/mol,43.3 °C
GTAGCGGGAAACCACTAC ((((.((....)).)))),-34.1 kcal/mol,42.2 °C
GGGTTCGAAAGAAAACCC ((((((....)))..))),-23.8 kcal/mol,42.2 °C
GGAACCGAAAGGTTTTCC ((((((....)))..))),-12.6 kcal/mol,35.6 °C
GAATCCCCGAAAGGGTTC (((..(((....)))))),-14.4 kcal/mol,31 °C
GGATCTGGAAACGGATTC (.(((.(....).))).),-28.5 kcal/mol,31.5 °C
GGGTATGGAAACATACCC (((((((....))))))),-44 kcal/mol,62.6 °C
GATCCAGATCTGGATC ((((((....)))))),-48 kcal/mol,54.3 °C
GCTGGTCCGAAAGGAAGC (((..(((....)))))),-13.2 kcal/mol,34.9 °C
GTCTATGAAAATAGAC ((((((....)))))),-32.8 kcal/mol,49.5 °C
GACGCGGGAAACCGCACC (..((((....))))..),-8.05 kcal/mol,32.2 °C

# Source: the array DNA melting data of Ke et al. (doi:10.1101/2024.01.08.574731)
